{"data": "Experimental data collected from several papers", "note": "Lines come from different studies, so protocols differ."}
{"SMILES": "O=C(N/N=C/c1ccc([N+](=O)[O-])o1)c1cn(Cc2ccccc2)c2ccc([N+](=O)[O-])cc2c1=O", "organism": "Trypanosoma brucei", "observed": "parasite growth", "technique": "resazurin", "time": "72 h", "quantity": "EC50", "value": "0.37 µM"}
{"SMILES": "COc1ccc(C(=O)CSc2[nH]c(=O)cc(C(F)(F)F)c2C#N)cc1", "organism": "Trypanosoma brucei", "observed": "parasite growth", "technique": "resazurin", "quantity": "EC50", "value": "30.8 µM"}
{"SMILES": "Cl.N[C@H]1CCN(c2cc(C(=O)NCC(=O)O)ccc2NC(=O)c2cc(Br)c(Br)[nH]2)C1", "organism": "Enterococcus faecium", "observed": "microbial growth", "technique": "broth dilution", "strain": "ATCC35667", "quantity": "MIC", "value": "> 32 µg/mL"}
{"SMILES": "Cc1ccc(Cn2cc(C(=O)N/N=C/c3ccc([N+](=O)[O-])o3)c(=O)c3cc([N+](=O)[O-])ccc32)cc1", "organism": "Trypanosoma brucei", "observed": "parasite growth", "technique": "resazurin", "time": "72 h", "quantity": "EC50", "value": "> 4 µM"}
{"SMILES": "Cc1cc(C)c(C(N)=O)c(SCC(=O)c2ccc(Cl)cc2Cl)n1", "organism": "Trypanosoma brucei", "observed": "parasite growth", "technique": "resazurin", "quantity": "EC50", "value": "> 64 µM"}
{"SMILES": "N=C(N)c1ccc(OCCCCCOc2ccc(C(=N)N)cc2)cc1", "organism": "Trypanosoma brucei", "observed": "parasite growth", "technique": "SYBR Green", "quantity": "EC50", "value": "0.016 µM"}
{"SMILES": "COc1ccc2c(c1)c(=O)c(C(=O)NN)cn2Cc1ccccc1", "organism": "Trypanosoma brucei", "observed": "parasite growth", "technique": "resazurin", "time": "72 h", "quantity": "EC50", "value": "> 4 µM"}
{"SMILES": "Cc1cc(C)c(C#N)c(SCc2ccccc2)n1", "organism": "Trypanosoma brucei", "observed": "parasite growth", "technique": "resazurin", "strain": "RHODESIENSE", "quantity": "EC50", "value": "> 64 µM"}
{"SMILES": "Cl.O=C(O)CNC(=O)c1ccc(NC(=O)c2cc(Br)c(Br)[nH]2)c(N2CCNCC2)c1", "organism": "Enterococcus faecium", "observed": "microbial growth", "technique": "broth dilution", "strain": "ATCC35667", "quantity": "MIC", "value": "> 32 µg/mL"}
{"SMILES": "Cc1ccc(Cn2cc(C(=O)NN)c(=O)c3cc(Oc4ccccc4)ccc32)cc1", "organism": "Trypanosoma brucei", "observed": "parasite growth", "technique": "resazurin", "time": "72 h", "quantity": "EC50", "value": "0.46 µM"}
{"SMILES": "Cc1[nH]c(C(=O)Nc2ccc(C(=O)NCC(=O)O)cc2N2CC[C@H](NC(=O)OC(C)(C)C)C2)c(Cl)c1Cl", "organism": "Enterococcus faecium", "observed": "microbial growth", "technique": "broth dilution", "strain": "ATCC35667", "quantity": "MIC", "value": "> 32 µg/mL"}
{"SMILES": "COc1cc(NC(=O)c2ccc(C(F)(F)F)cc2C(F)(F)F)ccc1S(N)(=O)=O", "organism": "Trypanosoma brucei", "observed": "parasite growth", "technique": "MTS", "quantity": "IC50", "value": "> 100 µM"}
{"SMILES": "Cc1cc(C)c(C#N)c(SCC(=O)c2ccc(Cl)cc2)n1", "organism": "Trypanosoma brucei", "observed": "parasite growth", "technique": "resazurin", "strain": "RHODESIENSE", "quantity": "EC50", "value": "30.2 µM"}
{"SMILES": "Cc1ccc(Cn2cc(C(=O)N/N=C/c3ccc([N+](=O)[O-])o3)c(=O)c3cc(Cl)c(Cl)cc32)cc1", "organism": "Trypanosoma brucei", "observed": "parasite growth", "technique": "resazurin", "time": "72 h", "quantity": "EC50", "value": "1.02 µM"}
{"SMILES": "CC(C)(C)OC(=O)N[C@@H]1CCN(c2cc(C(=O)NCC(=O)O)ccc2NC(=O)c2cc(Br)c(Br)[nH]2)C1", "organism": "Enterococcus faecium", "observed": "microbial growth", "technique": "broth dilution", "strain": "ATCC35667", "quantity": "MIC", "value": "> 32 µg/mL"}
{"SMILES": "Cc1cc(C)c(C#N)c(SCC(=O)c2ccc(F)cc2)n1", "organism": "Trypanosoma brucei", "observed": "parasite growth", "technique": "resazurin", "quantity": "EC50", "value": "42.6 µM"}
